Key:
[1] = Distribution coefficient, log D of the compound; type: physicochemical; settings: octanol/water
[2] = Metabolic stability in human liver microsomes; type: ADME, Microsome; settings: read-out: Stability
Homo sapiens = species: Homo sapiens; test: Selectivity for human recombinant adrenergic beta2 receptor over human recombinant adrenergic beta-1 receptor
In short: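 Cell-based functional agonist assay using recombinant human β2 receptor expressed in CHO cells, compared against human β1 receptor.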

[3] = Clearance in iv dosed rat; type: ADME, organism-based; settings: in vivo
In short: (§1)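 Rats were given the compound intravenously, and volume of distribution, clearance and half life were determined from that dosing.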

[4] = Half life in iv dosed rat; type: ADME, organism-based; settings: in vivo; in short: as §1
[5] = Oral bioavailability in rat; type: ADME, organism-based; settings: in vivo
In short: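 Rats received the compound orally and intravenously in a crossover study.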

[6] = Volume of distribution in iv dosed rat; type: ADME, organism-based; settings: in vivo; in short: as §1

SMILES | half-life [2] [min] | Selectivity ratio (Homo sapiens) | clearance [3] [mL/min/kg] | half-life [4] [min] | bioavailability [5] [%] | Vd [6] [L/kg] | logD [1]
C[C@H](Cc1cccc(CC(=O)NCC2CCCCCC2)c1)NC[C@H](O)c1ccc(O)c(CO)c1 |  | 1890 |  |  |  |  | 2
C[C@H](Cc1cccc(CC(=O)NCC2CCCCC2)c1)NC[C@H](O)c1ccc(O)c(CO)c1 | 3 | 6790 |  |  |  |  | 1.5
C[C@H](Cc1cccc(CC(=O)NC2CCCCCCC2)c1)NC[C@H](O)c1ccc(O)c(CO)c1 | 2 | 192 |  |  |  |  | 1.9

More lines, main results first:

half-life [2] [min] | Selectivity ratio (Homo sapiens) | clearance [3] [mL/min/kg] | half-life [4] [min] | bioavailability [5] [%] | Vd [6] [L/kg] | SMILES | logD [1]
2 | 547 |  |  |  |  | C[C@H](Cc1cccc(CC(=O)NCC23CC4CC(CC(C4)C2)C3)c1)NC[C@H](O)c1ccc(O)c(CO)c1 | 2.5
2 | 2210 | 103 | 96 | < 5 | 14 | C[C@H](Cc1cccc(CC(=O)NC23CC4CC(CC(C4)C2)C3)c1)NC[C@H](O)c1ccc(O)c(CO)c1 | 2.1
4 | 6340 |  |  |  |  | C[C@H](Cc1cccc(CC(=O)NCc2ccc(Cl)c(Cl)c2)c1)NC[C@H](O)c1ccc(O)c(CO)c1 | 
2 | 451 |  |  |  |  | C[C@H](Cc1cccc(CC(=O)NC2C3CC4CC(C3)CC2C4)c1)NC[C@H](O)c1ccc(O)c(CO)c1 (stereo partly drawn) | 2.1

From ChEMBL document CHEMBL1142368, “The discovery of adamantyl-derived, inhaled, long acting beta(2)-adrenoreceptor agonists” (Bioorg Med Chem Lett, 2008)
